Reference: PubChem BioAssay AID623912 (Johns Hopkins Ion Channel Center, 2012)
Active and inactive are the calls of the source.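 How the source made its calls: active means peak KCNK3 inhibition above a set limit at some dose, plus a fitted dose-response curve; inactive means no KCNK3 inhibition, or no dose-response curve.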

Molecular target: Potassium channel subfamily K member 3 (Rattus norvegicus) (UniProt O54912)
Assay: KCNK3 off-target potassium flux block – cell-based, FluxOR thallium flux, CRC set 2, selectivity assay for KCNK9 inhibitor project, SAR follow-up (AID 623912)
Conditions: KCNK3-expressing cells, FluxOR thallium flux fluorescence; for flux ratio, lower = inhibition: at 3 µM (top of the series)
Procedure, shortened: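 Material: tetracycline-induced CHO cells expressing rat KCNK3 potassium channel / Probe or stimulus: Tl+/K+ sulfate stimulus buffer (5x stock) / Dosing: compound concentration-response series / Schedule: 90 min FluxOR loading, 20 min compound, 10+110 s recording / Technique: FluxOR Tl+ flux fluorescence / Read-out: IC50 from normalized flux signal / Replicates: at least duplicate concentration-response curves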

Sequence of Potassium channel subfamily K member 3 (Rattus norvegicus) (O54912 whole entry, looked up): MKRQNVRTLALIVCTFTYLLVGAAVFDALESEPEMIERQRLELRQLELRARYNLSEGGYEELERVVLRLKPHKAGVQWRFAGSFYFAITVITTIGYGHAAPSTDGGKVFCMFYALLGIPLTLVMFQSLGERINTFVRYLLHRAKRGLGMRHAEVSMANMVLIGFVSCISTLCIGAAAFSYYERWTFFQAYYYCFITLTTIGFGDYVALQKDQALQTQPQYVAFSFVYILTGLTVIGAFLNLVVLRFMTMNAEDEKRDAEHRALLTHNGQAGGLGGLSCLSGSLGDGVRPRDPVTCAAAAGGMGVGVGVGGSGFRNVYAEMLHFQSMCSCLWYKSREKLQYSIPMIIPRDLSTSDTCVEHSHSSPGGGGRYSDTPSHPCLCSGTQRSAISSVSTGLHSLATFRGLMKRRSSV

SMILES | IC50 | flux ratio, lower = inhibition
Cc1cccc(C(=O)Nc2ccc(C(=O)Nc3ccccc3)cc2)c1 | 0.183 µM | 
O=C(Nc1ccccc1Cl)c1cccc(NC(=O)C2CCCC2)c1 | 0.202 µM | 
CC(C1CC2CCC1C2)n1c(-c2ccco2)n[nH]c1=S (stereo not drawn) | 0.341 µM | 
CSc1nnc(-c2ccco2)n1C(C)C1CC2CCC1C2 (stereo not drawn) | 0.873 µM | 
COc1ccccc1C(=O)Nc1cccc(NC(=O)c2ccccc2C)c1 | 0.073 µM | 
CC(C)n1c(-c2ccco2)n[nH]c1=S | 0.0922 µM | 
COc1ccccc1C(=O)Nc1cccc(NC(=O)c2cccc(C)c2)c1 | 0.011 µM | 
CC(C1CC2CCC1C2)n1c(-c2ccoc2)n[nH]c1=S (stereo not drawn) | 0.298 µM | 
Cc1ccc(C(=O)Nc2cccc(NC(=O)c3ccccc3)c2)cc1 |  | inactive
CC(C1CC2CCC1C2)n1c(-c2ccccn2)n[nH]c1=S (stereo not drawn) | 1.3 µM | 
CCOc1ccccc1NC(=O)c1cccc(NC(=O)C2CC2)c1 | 1.07 µM | 
COc1ccccc1NC(=O)c1cccc(NC(=O)c2ccccc2OC)c1 | 0.008 µM | 
Cc1cccc(C(=O)Nc2cccc(NC(=O)c3ccccc3OC(F)(F)F)c2)c1 | 0.0285 µM | 
COc1ccccc1-c1n[nH]c(=S)n1C(C)C1CC2CCC1C2 (stereo not drawn) | 0.102 µM | 
O=C(Nc1cccc(NC(=O)c2cccnc2)c1)c1ccccc1 | 1.29 µM | 
Cc1cccc(C(=O)Nc2cccc(NC(=O)c3cccc(C(F)(F)F)c3)c2)c1 | 0.011 µM | 
CC(c1ccccc1)n1c(-c2ccco2)n[nH]c1=S (stereo not drawn) | 0.567 µM | 
CCOc1ccccc1NC(=O)c1cccc(NC(=O)c2ccccc2C)c1 | 0.14 µM | 
Cc1cccc(NC(=O)c2cccc(NC(=O)c3ccccc3)c2)c1 |  | inactive
CCOc1ccccc1NC(=O)c1cccc(NC(=O)c2cccc(C(F)(F)F)c2)c1 | 0.232 µM | 
O=C(Nc1cccc(NC(=O)c2ccsc2)c1)c1ccccc1 | 0.162 µM | 
CC(C1CC2CCC1C2)n1c(SCC#N)nnc1-c1cccs1 (stereo not drawn) |  | inactive
COc1cccc(C(=O)Nc2cccc(NC(=O)c3ccccc3)c2)c1 | 0.212 µM | 

SMILES | IC50 | flux ratio, lower = inhibition
Cc1cccc(C(=O)Nc2cccc(NC(=O)c3ccc(N(C)C)cc3)c2)c1 | 0.145 µM | 
Cc1ccccc1C(=O)Nc1cccc(NC(=O)c2ccccc2)c1 | 0.104 µM | 
CCOc1ccc(NC(=O)c2cccc(NC(=O)C3CCCC3)c2)cc1 | 0.0702 µM | 
CC(C1CC2CCC1C2)n1c(-c2cccn2C)n[nH]c1=S (stereo not drawn) | 1.08 µM | 
CCOc1ccccc1NC(=O)c1cccc(NC(=O)c2ccccc2OC(F)(F)F)c1 | 0.114 µM | 
COc1ccccc1NC(=O)c1cccc(NC(=O)CC2CCCC2)c1 | 0.086 µM | 
Cc1cccc(C(=O)Nc2cccc(NC(=O)c3ccccc3C(C)C)c2)c1 | 0.328 µM | 
Cc1cccc(C(=O)Nc2cccc(NC(=O)c3ccco3)c2)c1 | 0.143 µM | 
Cc1cccc(C(=O)Nc2cccc(NC(=O)c3ccc(C(C)(C)C)cc3)c2)c1 | 0.184 µM | 
O=C(Nc1cccc(NC(=O)c2ccccn2)c1)c1ccccc1 | 0.0858 µM | 
CC(c1cccc2ccccc12)n1c(-c2ccco2)n[nH]c1=S (stereo not drawn) | 0.561 µM | 
O=C(Nc1cccc(NC(=O)c2ccco2)c1)c1ccccc1 | 0.0365 µM | 
Cc1cccc(C(=O)Nc2cccc(NC(=O)c3cccc(Cl)c3)c2)c1 | 0.003 µM | 
O=C(Nc1cccc(NC(=O)c2ccccc2)c1)c1ccccc1 | 0.018 µM | 
COc1ccccc1NC(=O)c1cccc(NC(=O)C2CCCC2)c1 | 0.238 µM | 
Cc1cccc(C(=O)Nc2cccc(NC(=O)C3CCCCC3)c2)c1 | 0.017 µM | 
CC(C1CC2CCC1C2)n1c(-c2ccccc2Cl)n[nH]c1=S (stereo not drawn) | 2.05 µM | 
CC(C1CC2CCC1C2)n1c(-c2cccs2)n[nH]c1=S (stereo not drawn) | 0.018 µM | 
O=C(Nc1cccc(NC(=O)c2ccoc2)c1)c1ccccc1 | 0.799 µM | 
COc1ccccc1C(=O)Nc1cccc(NC(=O)c2ccccc2OC(F)(F)F)c1 | 0.004 µM | 
CC(C1CC2CCC1C2)n1c(-c2ccco2)n[nH]c1=O (stereo not drawn) | 0.181 µM | 
Cc1cccc(C(=O)Nc2cccc(NC(=O)c3ccccc3C)c2)c1 | 0.0908 µM | 
CCOc1ccccc1NC(=O)c1cccc(NC(=O)c2ccccc2)c1 | 0.121 µM | 

SMILES | IC50 | flux ratio, lower = inhibition
CC(C)(C)c1ccc(C(=O)Nc2cccc(NC(=O)c3ccccc3)c2)cc1 |  | inactive
COc1ccccc1NC(=O)c1cccc(NC(=O)C2CCCCC2)c1 | 0.086 µM | 
CCOc1ccccc1NC(=O)c1cccc(NC(=O)c2ccc(C)cc2)c1 | 0.134 µM | 
CC(C1CC2CCC1C2)n1c(SCc2ccccc2)nnc1-c1ccco1 (stereo not drawn) | 1.66 µM | 
CC(C1CC2CCC1C2)n1c(-c2ccccc2)n[nH]c1=S (stereo not drawn) | 0.403 µM | 
CCOc1ccccc1NC(=O)c1cccc(NC(=O)C2CCCCC2)c1 | 0.0669 µM | 
CC(C1CC2CCC1C2)n1c(SC(F)F)nnc1-c1ccco1 (stereo not drawn) |  | inactive
Cc1cccc(C(=O)Nc2cccc(NC(=O)c3ccccc3)c2)c1 | 0.0963 µM | 
COc1ccc(C(=O)Nc2cccc(NC(=O)c3ccccc3)c2)cc1 | 2.27 µM | 
CCOc1ccccc1C(=O)Nc1cccc(NC(=O)c2ccccc2C(F)(F)F)c1 | 0.002 µM | 
CCOc1ccccc1NC(=O)c1cccc(NC(=O)C2CCOC2)c1 (stereo not drawn) | 1.33 µM | 
COc1cccc(-c2n[nH]c(=S)n2C(C)C2CC3CCC2C3)c1 (stereo not drawn) | 1.29 µM | 
CC(C)Oc1ccccc1C(=O)Nc1cccc(NC(=O)c2ccccc2OC(F)(F)F)c1 | 0.001 µM | 
CCOc1ccccc1NC(=O)c1cccc(NC(=O)CC2CCCC2)c1 | 0.161 µM | 
CCOc1ccccc1C(=O)Nc1cccc(NC(=O)c2ccccc2OC)c1 | 0.002 µM | 
Cc1cccc(C(=O)Nc2cccc(NC(=O)c3ccncc3)c2)c1 | 0.027 µM | 
COc1cccc(C(=O)Nc2cccc(NC(=O)c3cccc(C)c3)c2)c1 | 0.031 µM | 
COc1ccc(C(=O)Nc2cccc(NC(=O)c3cccc(C)c3)c2)cc1 | 1.33 µM | 
O=C(Nc1cccc(NC(=O)c2ccncc2)c1)c1ccccc1 | 0.249 µM | 
Cc1cccc(C(=O)Nc2cccc(NC(=O)c3ccccc3Cl)c2)c1 | 0.023 µM | 
COc1cc(OC)cc(-c2n[nH]c(=S)n2C(C)C2CC3CCC2C3)c1 (stereo not drawn) | 0.11 µM | 
Cc1cccc(NC(=O)c2ccccc2NC(=O)c2ccccc2)c1 | 1.38 µM | 
COc1ccccc1C(=O)Nc1cccc(NC(=O)c2cccc3ccccc23)c1 | 0.003 µM | 

SMILES | IC50 | flux ratio, lower = inhibition
O=C(Nc1cccc(NC(=O)c2cccc(C(F)(F)F)c2)c1)c1ccccc1 | 0.147 µM | 
S=c1[nH]nc(-c2ccco2)n1CC1CC2CCC1C2 (stereo not drawn) | 0.915 µM | 
CCOc1ccccc1NC(=O)c1cccc(NC(=O)c2ccccc2OC)c1 | 0.00653 µM | 
O=C(Nc1cccc(NC(=O)c2ccccc2Cl)c1)c1ccccc1 | 0.311 µM | 
Cc1cccc(C(=O)Nc2cccc(NC(=O)c3ccc(C(F)(F)F)cc3)c2)c1 |  | inactive
CCOc1ccccc1NC(=O)c1cccc(C(=O)NC2CCCC2)c1 | 0.342 µM | 
CCOc1ccccc1NC(=O)c1cccc(NC(=O)C(C)(C)C)c1 | 1.32 µM | 
COc1ccccc1NC(=O)c1cccc(NC(=O)c2ccccc2)c1 | 0.064 µM | 
CC(C1CC2CCC1C2)n1c(-c2ccc(Cl)cc2)n[nH]c1=S (stereo not drawn) | 0.24 µM | 
COc1ccccc1C(=O)Nc1cccc(NC(=O)c2ccccc2C(C)C)c1 | 0.007 µM | 
O=C(Nc1cccc(NC(=O)c2ccccc2C(F)(F)F)c1)c1ccccc1 | 0.13 µM | 
O=C(Nc1cccc(NC(=O)c2ccc(F)cc2)c1)c1ccccc1 | 0.306 µM | 
CCOc1ccccc1NC(=O)c1cccc(NC(=O)c2cccc(OC)c2)c1 | 0.005 µM | 
Cc1ccc(-c2n[nH]c(=S)n2C(C)C2CC3CCC2C3)cc1 (stereo not drawn) | 0.77 µM | 
COc1ccc(-c2n[nH]c(=S)n2C(C)C2CC3CCC2C3)cc1 (stereo not drawn) |  | inactive
O=C(Nc1cccc(NC(=O)c2cccc(F)c2)c1)c1ccccc1 | 0.0442 µM | 
CC(C1CC2CCC1C2)n1c(-c2ccco2)nnc1C(F)(F)F (stereo not drawn) | 1.18 µM | 
Cc1cccc(C(=O)Nc2cccc(C(=O)Nc3ccccc3)c2)c1 | 0.85 µM | 
O=C(Nc1cccc(NC(=O)c2ccc(C(F)(F)F)cc2)c1)c1ccccc1 |  | inactive
CC(C1CC2CCC1C2)n1c(-c2ccccc2F)n[nH]c1=S (stereo not drawn) | 2.2 µM | 
COc1ccccc1NC(=O)c1cccc(NC(=O)c2ccccc2C(F)(F)F)c1 | 0.042 µM | 
CCOc1ccccc1NC(=O)c1cccc(NC(=O)C2CCCO2)c1 (stereo not drawn) | 0.129 µM | 
CC(C1CC2CCC1C2)N(C)C(=O)c1ccco1 (stereo not drawn) | 0.006 µM | 

SMILES | IC50 | flux ratio, lower = inhibition
CCOc1ccccc1NC(=O)c1cccc(NC(=O)c2ccc(Cl)cc2)c1 | 0.139 µM | 
COc1ccccc1C(=O)Nc1cc(NC(=O)c2ccccc2C(C)C)ccc1F | 0.01 µM | 
O=C(Nc1cccc(NC(=O)c2ccc(Cl)cc2)c1)c1ccccc1 |  | inactive
S=c1[nH]nc(-c2ccco2)n1CC1CCCCC1 | 0.606 µM | 
CC(C1CC2CCC1C2)n1c(-c2cccnc2)n[nH]c1=S (stereo not drawn) | 1.02 µM | 
CCOc1ccccc1NC(=O)c1cccc(NC(=O)c2ccccc2C(F)(F)F)c1 | 0.0295 µM | 
COc1ccc(C(=O)CSc2nnc(-c3ccco3)n2C(C)C2CC3CCC2C3)cc1OC (stereo not drawn) | 2.08 µM | 
CC(C1CC2CCC1C2)n1c(C2CCOC2)n[nH]c1=S (stereo not drawn) |  | inactive
Cc1cccc(C(=O)Nc2ccccc2NC(=O)c2ccccc2)c1 | 0.26 µM | 
COc1cccc(OC)c1C(=O)Nc1cccc(NC(=O)c2cccc(C)c2)c1 | 0.148 µM | 
CC(C1CC2CCC1C2)n1cnnc1-c1ccco1 (stereo not drawn) | 0.018 µM | 
CC(C)c1ccccc1C(=O)Nc1cccc(NC(=O)c2ccccc2OC(F)(F)F)c1 | 0.011 µM | 
CC(C1CC2CCC1C2)n1c(-c2cccc(Cl)c2)n[nH]c1=S (stereo not drawn) | 0.02 µM | 
COc1cccc(-c2nnc(S(C)(=O)=O)n2C(C)C2CC3CCC2C3)c1 (stereo not drawn) | 0.106 µM | 
Cc1ccccc1-c1n[nH]c(=S)n1C(C)C1CC2CCC1C2 (stereo not drawn) | 0.912 µM | 
O=C(Nc1cccc(NC(=O)C2CCCCC2)c1)c1ccccc1 | 0.0792 µM | 
CC(NC(=O)c1ccco1)C1CC2CCC1C2 (stereo not drawn) | 0.07 µM | 
CCOc1ccccc1NC(=O)c1cccc(NC(=O)c2ccc(OC)cc2)c1 | 0.3 µM | 
COc1ccccc1C(=O)Nc1cccc(NC(=O)c2ccccc2)c1 | 0.222 µM | 
S=c1[nH]nc(-c2ccco2)n1C1CC2CCC1C2 (stereo not drawn) | 0.037 µM | 
Cc1cccc(C(=O)Nc2cccc(NC(=O)c3ccccc3C(F)(F)F)c2)c1 |  | inactive
